Test results: ChEMBL document CHEMBL1155847, “Novel indoline-based acyl-CoA:cholesterol acyltransferase inhibitor with antiperoxidative activity: improvement of physicochemical properties and biological activities by introduction of carboxylic acid” (J Med Chem, 2008)
Values belong to the molecule of their own block, whether it stands above or below them.

Key:
[1] = Distribution coefficient, log D at pH 7.0; assay type: physicochemical; conditions: octanol/water
Outline: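 5 mg of compound in 5 mL octanol shaken 30 min at room temperature with 5 mL 1/15 M potassium phosphate buffer pH 7.0, then centrifuged. Both phases quantified by HPLC. log D taken as log of the octanol/buffer concentration ratio.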

[2] = Solubility in water at pH 7.0; assay type: physicochemical
Outline: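 6 mg of compound shaken 30 min at room temperature in 3 mL 1/15 M potassium phosphate buffer pH 7.0, centrifuged and filtered (0.45 µm). Filtrate concentration by HPLC.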

[3] = biological target: T1, Sterol O-acyltransferase 1 (Homo sapiens, UniProt P35610); test: Inhibition of ACAT-mediated esterified cholesterol accumulation in human THP1 cells exposed to acetyl-LDL during differentiation assessed as effect on foam cell formation; assay type: cell-based, THP-1
T1 sequence (P35610 whole entry): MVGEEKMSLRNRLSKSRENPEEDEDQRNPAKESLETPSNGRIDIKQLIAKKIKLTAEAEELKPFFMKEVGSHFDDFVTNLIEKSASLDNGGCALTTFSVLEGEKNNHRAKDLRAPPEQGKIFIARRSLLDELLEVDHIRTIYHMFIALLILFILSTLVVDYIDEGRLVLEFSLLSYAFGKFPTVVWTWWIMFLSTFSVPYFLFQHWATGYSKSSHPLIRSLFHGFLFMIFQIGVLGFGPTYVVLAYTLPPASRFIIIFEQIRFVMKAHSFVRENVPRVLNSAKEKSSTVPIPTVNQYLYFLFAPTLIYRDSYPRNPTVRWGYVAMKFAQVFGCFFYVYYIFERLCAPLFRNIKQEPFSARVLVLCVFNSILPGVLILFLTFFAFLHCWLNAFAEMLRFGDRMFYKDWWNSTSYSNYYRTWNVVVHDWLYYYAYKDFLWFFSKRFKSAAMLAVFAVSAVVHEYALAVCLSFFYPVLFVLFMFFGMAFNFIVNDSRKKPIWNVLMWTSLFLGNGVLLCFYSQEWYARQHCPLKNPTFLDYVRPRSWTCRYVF

Brain = test: Antiperoxidative activity in Sprague-Dawley rat brain assessed as inhibition of malonaldehyde level; assay type: functional, tissue-based
Outline: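 Cerebral cortex from male SD rats (6 weeks) homogenized in ice-cold 50 mM PBS pH 7.4, spun 1300g. Supernatant incubated 37 °C, 30 min with vehicle or compound. Stopped with 20% TCA; thiobarbituric acid reaction at 100 °C, 15 min; MDA read at 532 nm, less pre-assay MDA. Duplicate assay, n = 2.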

[4] = biological target: T2, Acyl-CoA:cholesterol acyltransferase (Oryctolagus cuniculus, UniProt Q95214); test: Inhibition of normocholesterolemic rabbit liver ACAT
T2 sequence (Q95214 whole entry): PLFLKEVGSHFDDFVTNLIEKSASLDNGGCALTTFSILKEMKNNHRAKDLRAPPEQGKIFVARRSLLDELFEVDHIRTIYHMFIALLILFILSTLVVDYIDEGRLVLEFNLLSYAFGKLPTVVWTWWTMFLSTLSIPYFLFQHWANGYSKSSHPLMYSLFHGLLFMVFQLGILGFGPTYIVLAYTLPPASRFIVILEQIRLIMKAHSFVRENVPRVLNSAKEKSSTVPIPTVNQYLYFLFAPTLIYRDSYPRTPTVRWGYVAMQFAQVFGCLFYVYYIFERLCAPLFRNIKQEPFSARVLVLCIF
Outline: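 Liver from normocholesterolemic male Japanese White rabbits homogenized in sucrose/phosphate/EDTA/dithioerythritol buffer pH 7.4. Microsomes collected by 12000g then 105000g spins. Then 30 nmol [1-¹⁴C]oleoyl-CoA added, 20 min at 37 °C. Cholesteryl ester extracted and separated by TLC.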

[5] = AUC in Sprague-Dawley rat at 10 mg/kg, po; assay type: ADME, organism-based; set-up: dose 10 mg/kg, route oral; conditions: plasma
Outline: (§1)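 Male SD rats, 6-7 weeks, fasted overnight, n = 3; single oral 10 mg/kg dose suspended in 5% arabic gum. Jugular-vein heparinized blood at 0.5, 1, 3, 5, 8, 24 h; plasma free-form compound by HPLC. AUC taken over 24 h.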

Oryctolagus cuniculus [6] = test: Hypolipidemic effect in high-cholesterol diet fed Japanese white rabbit assessed as HDL cholesterol level at 1 mg/kg/day, po for 7 days; assay type: functional
Outline: (§2)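 Male Japanese white rabbits (2.5-3.0 kg) fed 1% cholesterol diet for 7 days with once-daily oral dosing in 5% arabic gum, or vehicle (n = 5/group). Fasted overnight after the final dose; ear-artery blood. Serum total and HDL cholesterol by enzymatic kit.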

[7] = Cmax in Beagle dog at 10 mg/kg, po; assay type: ADME, organism-based, Canis lupus familiaris; set-up: dose 10 mg/kg, route oral; conditions: in vivo
Outline: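 Male beagles (9.0-11.6 kg, n = 4) dosed orally at 10 mg/kg as a 5% arabic gum suspension. Heparinized jugular-vein blood at 0.25, 0.5, 1, 2, 3, 5, 8, 12 h. Plasma free-form drug measured by HPLC.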

Canis familiaris [8] = test: Hypolipidemic effect in Western diet fed Beagle dog assessed as LDL/VLDL cholesterol level at 3 mg/kg/day, po for 7 days; assay type: functional, Canis lupus familiaris
Outline: (§3)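 Male beagles (8.8-12.0 kg) fed a Western diet (meat, eggs, butter) for 7 days with once-daily oral dosing in 5% arabic gum, or vehicle (n = 3/group). […] blood 24 h after the last dose. Serum total and HDL cholesterol measured enzymatically.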

[9] = Cmax in Japanese white rabbit at 10 mg/kg, po; assay type: ADME, organism-based, Oryctolagus cuniculus; set-up: dose 10 mg/kg, route oral; conditions: in vivo
Outline: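 Oral 10 mg/kg in 5% arabic gum to male Japanese white rabbits (2.7-3.0 kg, n = 4). Ear-vein heparinized blood at 0.25, 0.5, 1, 2, 3, 5, 8, 24 h. Free-form concentration in plasma by HPLC.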

[10] = biological target: T1, Sterol O-acyltransferase 1; test: Inhibition of ACAT-mediated esterified cholesterol accumulation in human THP1 cells exposed to acetyl-LDL after differentiation assessed as effect on foam cell formation; assay type: cell-based, THP-1
Outline: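 THP-1 cells first differentiated 3 days in RPMI-1640/10% FBS with PMA 200 nM and 2-mercaptoethanol 50 µM. Then washed and cultured 2 days with 50 µM 2-mercaptoethanol, acetyl-LDL 400 µg/mL from KHC rabbit plasma, and compound. Lipids extracted with hexane/isopropanol; esterified cholesterol = total minus free cholesterol, enzymatic; protein by Lowry. Duplicate assay, n = 4.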

Rattus norvegicus [11] = test: Hypolipidemic effect in high-cholesterol diet fed Wistar rat assessed as HDL cholesterol level at 3 mg/kg/day, po for 3 days; assay type: functional
Outline: (§4)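 Male Wistar rats, 8-9 weeks, on a diet of 1% cholesterol, 0.5% cholic acid and 10% coconut oil for 3 days; dosed orally once daily in 5% arabic gum, or vehicle (n = 5/group). Fasted 5 h after the last dose; abdominal-aorta blood under pentobarbital. Serum total and HDL cholesterol measured enzymatically.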

[12] = biological target: T2, Acyl-CoA:cholesterol acyltransferase; test: Inhibition of ACAT in hyperlipidemic white rabbit intestine microsomes assessed as esterified cholesterol accumulation; set-up: species or system Microsome
Outline: (§5)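 Microsomes (12000g then 105000g spins at 4 °C, sucrose/phosphate/EDTA/dithioerythritol buffer pH 7.4) from hypercholesterolemic rabbit tissues, in 154 mM phosphate pH 7.4 with BSA. Compound preincubated 5 min at 37 °C, then 30 nmol [1-14C]oleoyl-CoA added. Reaction at 37 °C: adrenal 10 min, intestine 7.5 min, liver 20 min, macrophage 30 min. Labelled cholesteryl ester extracted and resolved by TLC. IC50 from duplicate tubes.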

[13] = biological target: T2, Acyl-CoA:cholesterol acyltransferase; test: Inhibition of ACAT in hyperlipidemic white rabbit liver microsomes assessed as esterified cholesterol accumulation; set-up: species or system Microsome; outline: as §5
[14] = Inhibition of lipid peroxidation in genetically hypercholesterolemic KHC rabbit serum assessed as malonaldehyde level after 4 hrs; assay type: functional, cell-free; conditions: Oryctolagus cuniculus
Outline: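 Heparinized ear-artery plasma from KHC rabbits (2.4-2.7 kg) incubated with CuSO₄ 2 mM at 37 °C for 4 h with vehicle or compound. Lipid peroxide measured as MDA by kit. IC50 from duplicate tubes; n = 2.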

Oryctolagus cuniculus [15] = test: Hypolipidemic effect in high-cholesterol diet fed Japanese white rabbit assessed as LDL/VLDL cholesterol level at 1 mg/kg/day, po for 7 days; assay type: functional; outline: as §2
[16] = Cmax in Sprague-Dawley rat at 10 mg/kg, po; assay type: ADME, organism-based; set-up: dose 10 mg/kg, route oral; conditions: in vivo; outline: as §1
Cavia porcellus = test: Adrenotoxicity in guinea pig at 100 mg/kg/day administered for 4 days; assay type: toxicity, organism-based; conditions: in vivo, 96 h
[17] = biological target: T2, Acyl-CoA:cholesterol acyltransferase; test: Inhibition of ACAT in microsomes from hyperlipidemic white rabbit macrophages assessed as esterified cholesterol accumulation; outline: as §5
Syrian golden hamster [18] = test: Hypolipidemic effect in regular diet fed Syrian hamster assessed as LDL/VLDL cholesterol level at 3 mg/kg/day, po for 3 weeks; assay type: functional, Mesocricetus auratus
Outline: (§6)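 Male Syrian hamsters, 9 weeks, regular diet for 3 weeks with once-daily oral dosing in 5% arabic gum, or vehicle (n = 5/group). Abdominal-aorta blood 24 h after the last dose, under pentobarbital. Serum total and HDL cholesterol by enzymatic kit.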

Canis familiaris [19] = test: Hypolipidemic effect in Western diet fed Beagle dog assessed as HDL:HDL cholesterol level at 3 mg/kg/day, po for 7 days; assay type: functional, Canis lupus familiaris; outline: as §3
[20] = biological target: T2, Acyl-CoA:cholesterol acyltransferase; test: Inhibition of ACAT in hyperlipidemic white rabbit adrenal microsomes assessed as esterified cholesterol accumulation; set-up: species or system Adrenal gland; outline: as §5
Syrian golden hamster [21] = test: Hypolipidemic effect in regular diet fed Syrian hamster assessed as HDL:HDL cholesterol level at 3 mg/kg/day, po for 3 weeks; assay type: functional, Mesocricetus auratus; outline: as §6
Plasma = test: Inhibition of LDL oxidation in genetically hypercholesterolemic KHC rabbit plasma assessed as malonaldehyde level after 1 hr; assay type: functional, cell-free; conditions: Oryctolagus cuniculus
Outline: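 LDL fraction isolated from plasma of male KHC rabbits and oxidized with CuSO₄ 5 µM at 37 °C for 1 h with vehicle or compound. Oxidation read as MDA. IC50 from duplicate tubes per concentration; n = 4.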

Rattus norvegicus [22] = test: Hypolipidemic effect in high-cholesterol diet fed Wistar rat assessed as LDL/VLDL cholesterol level at 3 mg/kg/day, po for 3 days; assay type: functional; outline: as §4

logD [1]: 6.2 | solubility [2]: 0.08 µg/mL
SMILES: CCCCCCCCN1CCc2c(C)cc(C)c(NC(=O)C(C)(C)C)c21.Cl

IC50 [3]: > 10 µM | IC50 (Brain): 48.3 µM | IC50 [4]: 5.5 µM | AUC [5]: 100 ng·h/mL
SMILES: Cc1cc(C)c(NC(=O)C(C)(C)C)c2c1CCN2CCCCCCCCCC(=O)O

IC50 [3]: 1.8 µM | Cmax [7]: 26.8 µM | Cmax [9]: 7.2 µM | IC50 [10]: 0.3 µM | IC50 [12]: 0.72 µM | IC50 [13]: 0.69 µM | IC50 [14]: 4.4 µM | IC50 (Brain): 1.3 µM | Cmax [16]: 2.2 µM | IC50 [4]: 1.2 µM | IC50 [17]: 1.9 µM | AUC [5]: 1500 ng·h/mL | IC50 [20]: 15.9 µM | IC50 (Plasma): 0.98 µM
SMILES: CCCCCCCCN1CCc2c(C)c(CC(=O)O)c(C)c(NC(=O)C(C)(C)C)c21 [PACTIMIBE]
Activity (Oryctolagus cuniculus [6]): 15.4 mg/dL | Activity (Canis familiaris [8]): 31.6 mg/dL | Activity (Rattus norvegicus [11]): 29.4 mg/dL | Activity (Oryctolagus cuniculus [15]): 119.5 mg/dL | Activity (Cavia porcellus): Non-toxic | Activity (Syrian golden hamster [18]): 70.3 mg/dL | Activity (Canis familiaris [19]): 141.3 mg/dL | Activity (Syrian golden hamster [21]): 58.3 mg/dL | Activity (Rattus norvegicus [22]): 9.7 mg/dL

IC50 (Brain): 3.1 µM | AUC [5]: 200 ng·h/mL
SMILES: CCCCCCCCN1CCc2c(C)cc(C)c(NC(=O)C(C)(C)C)c21

logD [1]: 2.8 | solubility [2]: 732 µg/mL
SMILES: Cc1cc(C)c(NC(=O)C(C)(C)C)c2c1CCN2CCCCCCCCCC(=O)O.Cl

logD [1]: 2.3 | solubility [2]: 857 µg/mL
SMILES: CCCCCCCCN1CCc2c(C)c(CN)c(C)c(NC(=O)C(C)(C)C)c21.Cl.Cl

IC50 [14]: 21.6 µM | IC50 (Plasma): 132 µM
SMILES: CC(C)(Sc1cc(C(C)(C)C)c(O)c(C(C)(C)C)c1)Sc1cc(C(C)(C)C)c(O)c(C(C)(C)C)c1 [PROBUCOL]

IC50 [3]: > 10 µM | IC50 (Brain): 6.6 µM | IC50 [4]: > 10 µM | AUC [5]: 5000 ng·h/mL
SMILES: CCCCCCCCN1CCc2c(C)cc(C)c(NC(=O)C(C)(C)CCC(=O)O)c21
